Source: PubChem (several laboratories)
Hsp70 act = switches on Hsp70 transcription. HeLa Hsp70 promoter luciferase reporter, luminescence; scaled: vehicle 0, proteasome-inhibitor control 100%. 200,000 compounds, 0.04% hits. activation, % at 10 µM. AID 1203;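 active means activation above the mean across all tested compounds plus 3 SD, cutoff set per campaign, cut at about 5.5% in these data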;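 further: 100% = MG132 at 30 µM as the positive control and 0% = DMSO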
HSF1 activator = increases HSF-1 driven luciferase reporter signal. 300,000 compounds, 1.7% hits. NIH3T3-HGL HSF-1 luciferase reporter, MG132, 8 h; 100% = twice DMSO control signal. AID 504408. activation, % at 9 µM;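 active means mean replicate activation of at least 50% with a set share of replicates each reaching 50%; inconclusive means only one of those two conditions met; inactive means mean below 50% and too few replicates reaching it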;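 further: 0% = median of the neutral control wells and 100% = twice that signal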
Lmaj promast = Leishmania major promastigote growth inhibition. inhibition, % at 10 µM. 200,000 compounds, 9% hits. Leishmania major promastigotes, resazurin fluorescence viability; in the data active means inhibition above about 50%;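 further: promastigotes grown with compound for 44 hours at 28 °C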
HSF1 inhib = HSF1 inhibition; NIH3T3-HGL HSE-luciferase, MG132-induced, luminescence 8 h; stronger effect = lower value; activity change, negative = inhibition, % at 7.5 µM (by protocol); 300,000 compounds, 0.77% hits;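 active means more than half of replicate wells show activity change below -50%, luminescence cut by over half; inconclusive means some wells, but at most half, below -50%; inactive means no replicate well below -50%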;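 further: luciferase reports HSF-1 transcriptional activity via heat shock element; 0% = median of DMSO wells and -100% = zero luminescence signal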
T cruzi inh = T. cruzi replication inhibition | T. cruzi beta-gal in NIH3T3, luminescence, 90 h | inhibition, % (concentration not given with the values) | 300,000 compounds, 1.4% hits;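 active means mean inhibition across valid replicates above about 55%, limit read from the data; inconclusive means mean below that limit but half or more replicates reach it; inactive means mean below it, under half of replicates reach it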;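 further: signal also drops with host cell toxicity which is not excluded here; 0% = plate median of DMSO wells and 100% = zero luminescence signal; higher percent means less beta-gal luminescence so fewer parasites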
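Read-out: Parasite load inhibition, % | Test system: Mouse NIH/3T3 fibroblasts infected with β-gal-expressing T. cruzi Tulahuen C4 | Amount: 5,000 cells/well | Medium: DMEM, 2% fetal bovine serum | Signal: GalScreen β-gal luminescence, detergent lysis, 60 min | Timing: 3 h attach, ≥90 h co-culture | Also added: Tulahuen C4 trypomastigotes, 5000/well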
Active calls of the source: *; ? = inconclusive; . = no result shown. Many of the other results were omitted from the sample, so hits are more common in it than they were.

SMILES	Hsp70 act	HSF1 activator	Lmaj promast	HSF1 inhib	T cruzi inh
O=c1c2ccccc2c(/C=N/c2n[nH]c(CCCO)n2)c(O)n1-c1ccccc1Cl	-0.2	32.8	-6.4	15.5	-11.3
CCOC(=O)c1c(C)oc2ccc(O)c(CN(C)C)c12	-0.8	-6.6	0.8	-8.0	3.5
COCCNC(=O)CSc1nnc(-c2ccc(C)cc2)c(-c2ccc(C)cc2)n1	-0.4	5.5	89.7*	3.5	46.1
CCCCOc1ccc(N2C(=O)CC(N(O)c3ccccc3)C2=O)cc1 (centres undefined)	0.4	107.0*	-4.0	54.5	-10.7
COc1ccc2[nH]c(=O)c(CN(C(C)=O)C3CCCCC3)cc2c1	-0.2	.	-0.7	.	2.2
CC(=O)c1cccc(NC(=O)COC(=O)c2ccc(S(C)(=O)=O)c([N+](=O)[O-])c2)c1	-0.2	48.4	-2.5	25.4	4.6
COc1ccc(-c2cn3cccnc3n2)cc1F	-0.3	23.5	79.8*	3.7	-1.7
CCOC(=O)c1c(CSc2ccccc2)n(C)c2ccc(O)c(CN3CCOCC3)c12	-0.1	70.2*	21.6	69.5	14.6
COc1cc(N)c(Br)cc1C(=O)O	-0.3	0.1	-1.0	4.2	-10.4
COc1ccc(/C=C/C(=O)NC(=S)NNC(=O)c2cnccn2)cc1	.	12.3	.	12.6	64.6*
C=CS(=O)(=O)c1sc(Cl)c(N2CCOCC2)c1[N+](=O)[O-]	-0.2	74.2*	-3.7	45.2	55.4*
COc1ccccc1NC(=S)N(CCCN1CCOCC1)Cc1cn(C)c2ccccc12	-0.1	25.2	67.5*	4.6	1.6
Cc1ccc2c(c1)N(C(=O)CCC(=O)NC1CCC(C)CC1)CCO2 (centres undefined)	.	-14.1	.	-2.4	1.1
O=C(CCC1CCCN(Cc2cccc3c2OCO3)C1)NCc1ccc(F)c(F)c1 (centres undefined)	-0.3	-2.5	87.4*	-6.6	62.1*
O=[N+]([O-])c1cccc(-c2nc(-c3ccncc3)no2)c1	0.3	-36.9	14.4	-22.2	8.0
O=C(OCCOc1cccc(Cl)c1)c1cc(S(=O)(=O)N2CCCCC2)ccc1N1CCOCC1	.	20.1	.	16.6	64.8*
O=[N+]([O-])c1ccc(Cl)c(/C=N/n2c(-c3ccncc3)n[nH]c2=S)c1	.	242.8*	.	155.0	-32.3
Brc1cc2c(cc1Cn1c(-c3cncs3)nc3ccccc31)OCO2	-0.6	10.9	-1.1	2.0	27.7
O=C(O)c1ccccc1NS(=O)(=O)c1cccc2cccnc12	-0.3	3.1	-1.4	-1.5	-15.6
CCOC(=O)CN(C(=O)c1ccccc1)c1ccccc1C	-0.3	19.4	7.2	2.6	-17.5
Cc1cc(C(C)(C)C)cc(S(=O)(=O)NCCc2ccncc2)c1C	.	8.0	.	11.5	16.1
CN(C)c1ccc(CNc2ccc3c(c2)ncn3C(C)(C)C)cc1	.	-62.3	.	-53.9*	37.6
CCNC(=S)N(Cc1cccs1)Cc1cc2cc(OCC)ccc2[nH]c1=O	0.1	13.8	96.2*	12.0	23.1
O=C(Nc1nc(-c2ccccn2)cs1)C12CC3CC(CC(O)(C3)C1)C2	-0.1	14.2	33.3	8.3	-16.1
Cc1cc(C(C)(C)C)oc1C(=O)N(CC(=O)NC1CCCC1)c1c(C)cccc1C	-0.4	-57.7	24.1	-52.8*	31.9
SMILES	Hsp70 act	HSF1 activator	Lmaj promast	HSF1 inhib	T cruzi inh
CC(=O)N(Cc1ccco1)c1nc(C(=O)Nc2ccc(Cl)cc2)c(C)s1	0.2	53.0*	-4.8	15.4	15.0
CN(CC(=O)Nc1ccc(S(=O)(=O)N2CCCC2)cc1)CC(=O)Nc1ccc(F)c(F)c1F	-0.3	2.7	9.0	4.1	8.5
CCc1ccc(C2=NN(CCC(=O)NC(C)CCc3ccccc3)C(=O)CC2)cc1 (centres undefined)	0.2	5.2	94.7*	3.4	32.0
CCOC(=O)C1=C(C)N=c2s/c(=C/c3cccc([N+](=O)[O-])c3O)c(=O)n2C1c1cc(OC)c(OC)c(OC)c1 (centres undefined)	.	57.7*	.	5.5	-4.9
CCOc1ccccc1CN(CCc1ccc2c(c1)OCO2)Cc1ccccn1	-0.2	30.1	82.5*	-0.4	1.2
Cn1cccc1/C=C1\CCC/C(=C\c2cccn2C)C1=O	0.2	73.7*	43.8	45.4	6.4
FC(F)(F)c1cccc(-n2c(Cn3nnc4ccccc43)n[nH]c2=S)c1	.	6.4	.	2.0	9.6
Brc1ccccc1OCCCOc1cccc2cccnc12	.	39.6	.	20.0	6.7
CCN1CCN(C(=O)c2ccc3c(=O)n(CCc4ccccc4)c(=O)[nH]c3c2)CC1	.	0.4	.	-1.3	-13.7
Cc1nc(Nc2ccc(C(=O)O)cc2)sc1-c1ccccc1	0.0	10.4	21.0	-5.4	-105.8
CN1CCN(C2=Cc3ccccc3Sc3cc(F)ccc32)CC1	-0.1	0.7	99.9*	-3.8	25.2
COc1ccc2c(-c3cc4ccc(OCc5ccc(F)cc5)cc4oc3=O)cc(=O)oc2c1	-0.4	30.8	52.2*	7.9	-8.1
Cc1cc(C)cc(N2CCCn3c2nc2c3c(=O)n(CC(=O)OCc3ccccc3)c(=O)n2C)c1	-0.2	23.8	29.9	6.3	23.0
Cc1cc(C)n2nc(C(=O)Nc3cccc(S(=O)(=O)N4CCCC4)c3)nc2n1	.	6.8	.	-5.0	8.5
CNC(=O)N(O)C1N(c2ccccc2)C(=S)SC1(C)C (centres undefined)	-0.3	3.8	-3.7	-4.4	-6.3
O=C(OCc1cccc(Cl)c1)c1cc(S(=O)(=O)N2CCCCC2)ccc1N1CCOCC1	.	33.9	.	34.4	10.1
CC1=NN(C(N)=S)C(=O)C1N=Nc1ccc(F)cc1 (centres undefined)	.	53.0*	.	31.0	-21.6
CC(/C=C/c1ccc(OCc2ccccc2)cc1)=N\O	0.6	?	83.2*	37.5	-0.6
CCC(=O)Nc1ccc(C(=O)OCc2ccc(Cl)c(Cl)c2)cc1	-0.5	20.9	64.7*	-5.1	44.8
O=C1C=C(c2cccc(O)c2)CCC1	.	-5.2	.	-1.9	-6.0
O=C(CCCn1c(=S)[nH]c2cc3c(cc2c1=O)OCO3)N1CCN(c2ccc(Cl)cc2)CC1	-0.3	9.1	56.0*	1.3	31.8
O=C(Nc1ccc(S(=O)(=O)N2CCOCC2)cc1)c1cccc(Br)c1	.	-5.6	.	-3.0	-9.0
CCOC(=O)c1csc(COc2ccc(OC)cc2)n1	.	64.3*	.	22.0	2.9
CCN(CCCCCN(C)C)Cc1cc2ccccc2o1	-0.4	2.5	22.2	2.6	55.4*
COc1nc(Nc2ccc([N+](=O)[O-])cc2)nc(NC(C)C)n1	-0.1	9.2	97.5*	-0.7	9.5
SMILES	Hsp70 act	HSF1 activator	Lmaj promast	HSF1 inhib	T cruzi inh
CC(C)NC(=O)NC(=O)COc1ccc(Br)cc1Br	-0.3	87.0*	67.3*	70.0	-6.3
Cn1c(=O)c2c(SCC(=O)N3CCCCC3)nc(-c3ccccc3F)nc2n(C)c1=O	.	-0.7	.	-0.7	16.8
COc1ccc(NC(=O)CSc2nc3ccccc3cc2Cc2ccccc2)cc1	-0.1	15.5	4.3	6.7	46.0
c1ccc(-c2nc3nc4ccccc4nc3n2CC2CCCO2)cc1 (centres undefined)	.	13.1	.	8.1	-1.2
Cc1ccc(-c2cc(C(F)F)nc(NCc3cccs3)n2)cc1	-0.3	-5.6	-6.5	5.1	10.7
COc1ccc(C(=O)/C=C/c2cc(C(=O)O)cc3c2OCOC3)c(O)c1	.	94.9*	.	70.3	-17.5
Cc1cc(Br)ccc1OCCCCN1CCC(C)CC1	-0.1	-4.5	99.5*	3.2	53.3
